Each structure is given as a SMILES string. Bounds are passed on as bounds.

Consider ten molecules from ChEMBL document CHEMBL1154714, “Design and synthesis of novel P2 substituents in diol-based HIV protease inhibitors” (Eur J Med Chem, 2010).

Series [1] has as its target T1, Protease (Human immunodeficiency virus 1, UniProt Q9YQ12). Put plainly: Inhibition of HIV1 protease. An outline of the steps: (§1)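 HIV-1 protease was cloned and expressed heterologously in E. coli. K_i values were determined in a fluorometric assay.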
The test system of series [2] is Human immunodeficiency virus 1. As to the kind of experiment: Antiviral activity against HIV1. The series is classed as functional, organism-based. Put shortly:
(§2)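 MT-4 cells (2 ×10⁴ cells/well) got 5-fold serial compound dilutions together with 20–50 TCID of HIV IIIb. The virus was wild type, or an M46I/V82F/I84V mutant isolated after 20 passages of IIIb in MT4 cells under increasing ritonavir. Cell viability was read with XTT after five days. EC₅₀ came from dose–response curves of percent cytoprotection.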

For series [3], the target named is T1, Protease. As to the kind of experiment: Inhibition of HIV1 recombinant protease by fluorometric assay. An outline of the steps: as §1
Series [4] concerns Human immunodeficiency virus 1. Put plainly: Antiviral activity against HIV1 3B bearing wild type protease infected in human MT4 cells assessed as inhibition of virus-induced cytopathic effect after 5 days by XTT assay. The series is classed as functional, organism-based. The conditions noted are these: Human immunodeficiency virus 1, 3B, MT4, 120 h. Put shortly: as §2
For orientation: Cytopathic effects are the visible damage that an infection or toxin causes in cultured cells.

Series [5] concerns Human immunodeficiency virus 1. Put plainly: Ratio of EC50 for HIV1 3B bearing protease with M46I, V82F and I84V mutation to EC50 for HIV1 3B bearing wild type protease. The series is classed as functional. Put shortly: (§3)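 HIV IIIb resistant variant (M46I, V82F, I84V) obtained after 20 passages in MT4 cells under rising ritonavir. MT4 cells (2×10⁴/well) received 5-fold serial compound dilutions together with 20–50 TCID of wild-type or mutant IIIb. After 5 days, cytopathic effect was read as viability by XTT. EC50 was taken from dose-response curves of percent cytoprotection.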

Series [6] relates to Human immunodeficiency virus 1. As to the kind of experiment: Antiviral activity against HIV1 3B bearing protease with M46I, V82F and I84V mutation infected in human MT4 cells assessed as inhibition of virus-induced cytopathic effect after 5 days by XTT assay. The series is classed as functional, organism-based. The conditions noted are these: Human immunodeficiency virus 1, 3B, MT4, 120 h. An outline of the steps:
as §3

Series [7] can be described thus: Apparent permeability across human Caco-2 cell membrane. Type of series: ADME, cell-based. A general note: Caco-2 cells form a polarised layer with tight junctions and transporters.

T1 sequence (Q9YQ12 whole entry): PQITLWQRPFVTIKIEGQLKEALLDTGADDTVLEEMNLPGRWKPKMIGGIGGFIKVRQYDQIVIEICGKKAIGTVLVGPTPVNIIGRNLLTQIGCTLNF

Broadly, the Ki is the dissociation constant of the complex between target and ligand, obtained from inhibition or displacement. As usually defined, the EC50 is the concentration giving half of the maximal effect. In turn, `O=C(N[C@H]1c2ccccc2C[C@H]1O)[C@H](OCc1ccccc1)[C@H](O)[C@@H](O)[C@@H](OCc1ccccc1)C(=O)N[C@H]1c2ccccc2C[C@H]1O` displayed a Ki at Protease [1] of 0.6 nM. This molecule also displayed a half-maximal effective concentration (EC50) in series [2] of 100 nM.
With `COCCNC(=O)[C@@H](NC(=O)[C@H](OCc1ccccc1)[C@H](O)[C@@H](O)[C@@H](OCc1ccccc1)C(=O)N[C@H]1c2ccccc2C[C@H]1O)C(C)C`, the Ki at Protease [3] was found to be 2.3 nM. Also, the EC50 in series [4] is 250 nM; in series [6], 1200 nM. In series [5], the Ratio EC50 came out at 5.
Usually Papp stands for the rate of passage across a membrane or cell layer, normalised by area and donor concentration. For `CC(C)[C@H](NC(=O)[C@H](OCc1ccccc1)[C@H](O)[C@@H](O)[C@@H](OCc1ccccc1)C(=O)N[C@H]1c2ccccc2C[C@H]1O)C(=O)NCC(F)(F)F`, the Ki at Protease [3] was 1.9 nM. Moreover, the results for the EC50 in series [4] and in series [6] were 150 nM and 920 nM, respectively. Besides, in series [5], the Ratio EC50 is 5. Moreover, the Papp in series [7] is 2.9 ×10⁻⁶ cm/s.
With `CC(C)[C@H](NC(=O)[C@H](OCc1ccccc1)[C@H](O)[C@@H](O)[C@@H](OCc1ccccc1)C(=O)N[C@H]1c2ccccc2C[C@H]1O)C(=O)NCCF`, the Ki on Protease [3] was found to be 1 nM. In addition, the EC50 worked out at 170 nM in series [4] and 440 nM in series [6]. Also, the Ratio EC50 in series [5] was 3. Further, the Papp in series [7] worked out at 1.6 ×10⁻⁶ cm/s.
With `CNC(=O)[C@H](CCOC)NC(=O)[C@H](OCc1ccccc1)[C@H](O)[C@@H](O)[C@@H](OCc1ccccc1)C(=O)N[C@H]1c2ccccc2C[C@H]1O`, at Protease [3], the inhibitory constant (Ki) is 10 nM. Moreover, the EC50 in series [4] was found to be 1800 nM; in series [6], 6900 nM. In addition, the Ratio EC50 in series [5] is 3.
Consider `CNC(=O)[C@@H](NC(=O)[C@H](OCc1ccccc1)[C@H](O)[C@@H](O)[C@@H](OCc1ccccc1)C(=O)N[C@H]1c2ccccc2C[C@H]1O)C(C)C`, for which the Ki on Protease [3] and at Protease [1] was 0.2 nM each time. The EC50 came to 140 nM in series [4], 140 nM in series [2] and 1200 nM in series [6]. Besides, the Ratio EC50 in series [5] was found to be 9. For the same molecule, the apparent permeability (Papp) in series [7] came to 1.4 ×10⁻⁶ cm/s.
As for `CNC(=O)[C@@H](NC(=O)[C@H](OCc1ccccc1)[C@H](O)[C@@H](O)[C@@H](OCc1ccccc1)C(=O)N[C@H]1c2ccccc2C[C@H]1O)C1COC1`, the Ki on Protease [3] amounted to 10 nM. Further, the EC50 in series [4] is 5400 nM; in series [6] it was greater than 10000 nM. The Ratio EC50 in series [5] is greater than 1.6.
For the molecule `CNC(=O)[C@H](NC(=O)[C@H](OCc1ccccc1)[C@H](O)[C@@H](O)[C@@H](OCc1ccccc1)C(=O)N[C@H]1c2ccccc2C[C@H]1O)C1COC1`, the Ki on Protease [3] was found to be 99 nM. Besides, the EC50 in series [4] and in series [6] was greater than 10000 nM in each case.
Turning to `CNC(=O)[C@@H](NC(=O)[C@H](OCc1ccccc1)[C@H](O)[C@@H](O)[C@@H](OCc1ccccc1)C(=O)N[C@H]1c2ccccc2C[C@H]1O)C(C)COC` (single isomer, unassigned; 4d), the Ki at Protease [3] turned out to be 18 nM. The figures for the EC50 in series [4] and in series [6] were 3500 nM and greater than 10000 nM, respectively. In series [5], the Ratio EC50 is greater than 2.
Consider `CNC(=O)[C@@H](NC(=O)[C@H](OCc1ccccc1)[C@H](O)[C@@H](O)[C@@H](OCc1ccccc1)C(=O)N[C@H]1c2ccccc2C[C@H]1O)C(C)COC` (single isomer, unassigned; 4e), for which the Ki at Protease [3] was 0.7 nM. Moreover, the concentration giving a half-maximal response (EC50) came out at 330 nM in series [4] and 1300 nM in series [6]. In series [5], the Ratio EC50 was found to be 4.
